High-throughput results deposited in PubChem BioAssay by Broad Institute.
Hits are enriched below; roughly 3.1% of the tested compounds scored in any of these assays.
Calb FLC – affects C. albicans growth with fluconazole; C. albicans CaCi-2 (fluconazole-resistant clinical isolate) + fluconazole, Alamar Blue growth, 48 h; growth inhibition, % (test concentration not listed); AID 1979; hit rate 0.57% among 300,000;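 active means growth inhibition above about 58% in most replicates, limit read from the data, passing the limit was not always enough; inconclusive means exactly half the replicates above a set limit; inactive means most replicates below a set limit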;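 further: all wells also contain fluconazole at 8 µg/ml as a sub-toxic cotreatment; 0% = median of DMSO wells and 100% = median of geldanamycin control wells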
HIF act – HIF pathway transcriptional activation; U2OS HRE-luciferase reporter, luminescence; normalized: DMSO 0%, desferrioxamine 100%; activation, % at 7.5 µM (by protocol); hit rate 0.32% among 300,000; AID 1910;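 active means mean activation of at least 10% of the iron chelator positive control signal, with at least half of replicates also reaching 10%; inconclusive means mean and replicate majority disagree about reaching 10%; inactive means mean and most replicates under 10%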
PolyA inh – yeast polyadenylation inhibition; S. cerevisiae SKY197-pL101 polyadenylation reporter, beta-gal luminescence; efflux-impaired pdr1/pdr3 knockout yeast; score 100 = 6 SD above DMSO; activity score, % at 12 µM; hit rate 0.02% among 300,000;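 active means lowest replicate activity score at least 50, where 100 means six control SD above control mean; inconclusive means lowest score under 50 but half or more replicates reach 50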;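 further: yeast exposed to compound for 9 h at 30 °C; higher score means more reporter readthrough which indicates perturbed polyadenylation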
Beta apoptosis – beta cell apoptosis inhibition. INS-1E cytokine-induced death, ATP luminescence, 48 h; percent of positive-control rescue, neutral wells zero. protection from apoptosis, % (no concentration beside the values). hit rate 0.8% among 300,000. AID 435005;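 active means Every replicate reaches about 75%, or at least half do and their mean reaches it too, limit read from the data; inconclusive means At least half of replicates reach the limit but their mean does not; inactive means Under half of replicates reach the limit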;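 further: 0% = cytokine-treated negative control wells and 100% = positive control rescue; higher means more ATP so stronger rescue from cytokine killing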
CSC inhib – blocks cancer stem cells | cancer stem cell-like cells viability, luminescence | inhibition, % at 7.5 µM | hit rate 1.1% among 300,000; in the data active means inhibition above about 75%; inconclusive means no clear call, values can overlap the other calls; tested in HMLE shEcad cells
T cruzi repl – blocks replication of Trypanosoma cruzi; inhibition, % (concentration not given with the values); hit rate 1.4% among 300,000; AID 1885; T. cruzi beta-gal in NIH3T3, luminescence, 90 h;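 active means mean inhibition across valid replicates above about 55%, limit read from the data; inconclusive means mean below that limit but half or more replicates reach it; inactive means mean below it, under half of replicates reach it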;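 further: signal also drops with host cell toxicity which is not excluded here; 0% = plate median of DMSO wells and 100% = zero luminescence signal; higher percent means less beta-gal luminescence so fewer parasites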
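Read-out: Parasite load inhibition, % | Test system: Mouse NIH/3T3 fibroblasts infected with β-gal-expressing T. cruzi Tulahuen C4 | Amount: 5,000 cells/well | Medium: DMEM, 2% fetal bovine serum | Signal: GalScreen β-gal luminescence, detergent lysis, 60 min | Timing: 3 h attach, ≥90 h co-culture | Also added: Tulahuen C4 trypomastigotes, 5000/well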
Active calls of the source: *; ? = inconclusive; . = not tested or not shown.

SMILES	Calb FLC	HIF act	PolyA inh	Beta apoptosis	CSC inhib	T cruzi repl
CN1CCN2c3ccc(N)cc3CC3(C(=O)NC(=O)NC3=O)C2C1 (stereo not given)	4	0	3	.	.	-3
CCN(CC)CCCN=C(C)c1c(O)n(C2CCCCC2)c(=O)[nH]c1=O	-1	0	-9	-3	.	65*
Cc1csc(=N)n1Cc1ccccc1	8	0	7	1	5	-8
COc1cccc(CNC(=O)CCC(=O)N2C[C@H]3C[C@H](C2)c2cccc(=O)n2C3)c1OC	-2	0	?	.	7	-11
CC(C)(C)c1ccc(CSc2cnn(C(C)(C)C)c(=O)c2Cl)cc1	84*	0	3	110*	33	-12
O=C(O)CCn1cc(C=C2C(=O)NC(=O)NC2=O)c(-c2cc3ccccc3oc2=O)n1	4	-1	6	-9	-15	-13
BrCC(Br)(Br)Br	.	.	.	6	8	.
O=C(N/N=C/c1c(O)n(CCC2=CCCCC2)c(=S)[nH]c1=O)c1ccccc1	98*	1	10	-1	29	1
CCCCCCn1c(=O)c(C(=O)Nc2ncccc2C)c(O)c2ccccc21	3	-1	8	82*	6	8
CC1CCC(C(C)C)C(OC(=O)Cn2c(COc3ccccc3)[n+](C)c3ccccc32)C1 (stereo not given)	-5	-1	-18	106*	98*	73*
NC(N)=N/N=C/c1ccc(N(c2ccccc2)c2ccccc2)cc1	94*	-3	1	110*	110*	42
Cc1ccc(S(=O)(=O)c2nc(-c3ccccc3Cl)oc2N(C)C2CCN(C)CC2)cc1	.	.	.	7	41	.
O=P(Oc1ccccc1)(Oc1ccccc1)N1CCN(c2ccc(F)cc2)CC1	-2	0	-5	78*	2	40
CN1C(=O)/C(=C/C=C/c2ccco2)C(=O)NC1=S	0	0	?	-8	-28	2
Cc1ccc(-c2cc(-c3ccccc3)cc(-c3ccccc3)[n+]2-c2ccc(C(=O)O)cc2)cc1	-12	0	17	-8	1	-9
C/C(=N\N1CCCCCC1)c1c(O)n(-c2ccc(C)cc2)c(=O)[nH]c1=O	18	0	-10	2	13	0
CC(=O)OC1CCC2(/C=N/O)C(=CCC3C4CCC(=O)C4(C)CCC32)C1 (stereo not given)	0	-1	-14	6	-7	5
Oc1c(Br)c(Br)c(Br)c(Br)c1Br	.	.	.	-1	101*	.
Cc1ccc(C[n+]2c(-c3ccc(C)cc3)cc(-c3ccc(C)cc3)cc2-c2ccc(C)cc2)cc1	3	-1	13	118*	-5	47
C=C(C=O)C[C@@H]1C[C@H](O)C2OC3C[C@]4(C)OC5/C=C\CC6OC7C(CC=CCC6OC5CCCC4OC3CC2O1)OC1CC2OC3CC(=O)OC3C[C@@H](C)C[C@@]2(C)OC1C[C@@H]7C (stereo not given in full)	12	0	-12	124*	104*	33
CCCCn1c(=O)c(C(=O)Nc2ccccc2S(N)(=O)=O)c(O)c2ccccc21	-5	0	-21	3	41	-3
O=C1NC(=O)N(Cc2ccccc2)C(=O)/C1=C\C=C\c1ccco1	14	1	8	6	?	-18
COc1cccc(CNCCc2cccc(F)c2)c1OC	-19	-1	-4	-3	-9	59*
O=C(N/N=C/c1c(O)n(CCC2=CCCCC2)c(=O)[nH]c1=O)c1ccccc1	26	1	6	8	16	-10
O=C(CCN1CCCCC1)Nc1ccc(Cl)cc1C(=O)c1ccccc1	-6	0	-3	-5	-2	11
SMILES	Calb FLC	HIF act	PolyA inh	Beta apoptosis	CSC inhib	T cruzi repl
O=C1C(=O)c2cccc3cccc1c23	-35	-9	-11	-10	37	-5
COc1cccc(CNCCc2ccc3c(c2)OCO3)c1OC	1	0	17	.	-11	31
C/C=C1/C[C@@H](C)[C@](O)(CO)C(=O)OCC2=CCN3CC[C@@H](OC1=O)[C@@H]23	.	.	.	13	-1	.
C[C@]12CC[C@H]3C(CCC4(O)CC(O)CC[C@]34C=O)C1=CC[C@H]2c1ccc(=O)oc1 (stereo not given in full)	3	0	2	-6	78*	-2
CCOC(=O)c1c(NS(=O)(=O)c2ccccc2)n(CCCOC)c2nc3ccccc3nc12	39	455*	0	.	1	4
Cc1c(OC(=O)N(C)C)ccc2c1O/C(=C\c1ccco1)C2=O	2	-51	-2	-4	3	-19
COc1ccc(C2c3c(nc(C)[nH]c3=O)Oc3c2c(=O)oc2ccccc32)cc1 (stereo not given)	25	0	20	-1	-8	-5
Nc1ccccc1-[n+]1c(-c2ccccc2)cc(-c2ccccc2)cc1-c1ccccc1	87*	0	-7	39	7	61*
Cc1[nH]c2ccccc2c1C(=O)CN1CC=C(c2ccccc2)CC1	-14	0	-4	0	-10	97*
[O-]c1ccccc1-[n+]1c(-c2ccccc2)cc(-c2ccccc2)cc1-c1ccccc1	96*	0	?	95*	38	39
CCCCCCn1c(O)c(C=NC2CCCCC2N)c(=O)[nH]c1=O (stereo not given)	14	-4	1	-5	83*	-7
C[C@H]1CCC/C=C/C2C[C@H](O)CC2[C@H](O)/C=C/C(=O)O1 (stereo not given in full)	.	0	10	99*	113*	51
C[C@H]1CC[C@H]2NCCN[C@H]2C1	6	-1	-13	-3	-2	-14
CN1CCN(C(=O)COc2ccc(S(=O)(=O)Nc3ccc(F)cc3)cc2)CC1	.	0	24	-8	36	66*
C[C@H](N)CN1CCc2ccc(Br)cc21	3	0	9	.	1	5
CNc1ccc2nc3ccccc3[n+](C)c2c1	67	-2	-14	93*	24	59*
